Source: PMC4512242 (Nature chemical biology, 2015)
Numbering of substitutions follows the chain as printed. In names and notes the source's numbering stands. Ends that are not written are not given here.

T1: LynD Y67D (Lyngbya sp. PCC 8106, Y67D)
T1 chain: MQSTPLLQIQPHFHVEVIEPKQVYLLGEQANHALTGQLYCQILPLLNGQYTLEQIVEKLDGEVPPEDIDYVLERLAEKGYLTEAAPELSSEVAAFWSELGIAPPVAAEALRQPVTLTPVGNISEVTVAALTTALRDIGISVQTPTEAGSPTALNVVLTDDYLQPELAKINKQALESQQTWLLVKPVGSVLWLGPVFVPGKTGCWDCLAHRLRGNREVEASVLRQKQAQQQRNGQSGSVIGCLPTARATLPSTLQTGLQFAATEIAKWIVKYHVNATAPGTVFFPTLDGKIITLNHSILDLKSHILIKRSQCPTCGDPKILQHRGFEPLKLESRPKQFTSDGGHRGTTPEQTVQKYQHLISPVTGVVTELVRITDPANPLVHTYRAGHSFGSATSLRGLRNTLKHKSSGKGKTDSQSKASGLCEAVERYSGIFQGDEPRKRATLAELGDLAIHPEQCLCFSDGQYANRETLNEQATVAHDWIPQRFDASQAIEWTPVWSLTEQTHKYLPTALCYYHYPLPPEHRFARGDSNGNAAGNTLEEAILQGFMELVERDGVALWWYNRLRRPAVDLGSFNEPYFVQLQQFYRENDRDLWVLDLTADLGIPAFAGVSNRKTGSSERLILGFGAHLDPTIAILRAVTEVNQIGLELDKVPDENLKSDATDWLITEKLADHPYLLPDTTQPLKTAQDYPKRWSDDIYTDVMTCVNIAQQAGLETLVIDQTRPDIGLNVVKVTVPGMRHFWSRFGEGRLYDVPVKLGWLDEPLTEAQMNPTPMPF

T2: LynD R399E (Lyngbya sp. PCC 8106, R399E)
T2 chain: T1 chain with D67Y, R399E

B1: PatE′ (modified PatE precursor peptide with full leader and a single core peptide ITACITFC) (peptide)
chain: MDKKNILPQQGQPVIRLTAGQLSSQLAELSEEALGDAGLEASKITACITFCAYDGELE
B2: PatE′ C51A (peptide)
chain: B1 chain with C51A
B3: PatE′ E32R (peptide)
chain: B1 chain with E32R
B4: PatE′ L26R (peptide)
chain: B1 chain with L26R
B5: LynD heterocyclase (cyclodehydratase), full length (enzyme, Lyngbya sp. PCC 8106)
chain: T1 chain with D67Y
B6: LynD fusion protein (PatE leader residues 21-38 and an eleven residue linker on the N-terminus of LynD) (enzyme)
chain: QLSSQLAELSEEALGDAGAGAGAGAGAGAMQSTPLLQIQPHFHVEVIEPKQVYLLGEQANHALTGQLYCQILPLLNGQYTLEQIVEKLDGEVPPEYIDYVLERLAEKGYLTEAAPELSSEVAAFWSELGIAPPVAAEALRQPVTLTPVGNISEVTVAALTTALRDIGISVQTPTEAGSPTALNVVLTDDYLQPELAKINKQALESQQTWLLVKPVGSVLWLGPVFVPGKTGCWDCLAHRLRGNREVEASVLRQKQAQQQRNGQSGSVIGCLPTARATLPSTLQTGLQFAATEIAKWIVKYHVNATAPGTVFFPTLDGKIITLNHSILDLKSHILIKRSQCPTCGDPKILQHRGFEPLKLESRPKQFTSDGGHRGTTPEQTVQKYQHLISPVTGVVTELVRITDPANPLVHTYRAGHSFGSATSLRGLRNTLKHKSSGKGKTDSQSKASGLCEAVERYSGIFQGDEPRKRATLAELGDLAIHPEQCLCFSDGQYANRETLNEQATVAHDWIPQRFDASQAIEWTPVWSLTEQTHKYLPTALCYYHYPLPPEHRFARGDSNGNAAGNTLEEAILQGFMELVERDGVALWWYNRLRRPAVDLGSFNEPYFVQLQQFYRENDRDLWVLDLTADLGIPAFAGVSNRKTGSSERLILGFGAHLDPTIAILRAVTEVNQIGLELDKVPDENLKSDATDWLITEKLADHPYLLPDTTQPLKTAQDYPKRWSDDIYTDVMTCVNIAQQAGLETLVIDQTRPDIGLNVVKVTVPGMRHFWSRFGEGRLYDVPVKLGWLDEPLTEAQMNPTPMPF

Experiments:
[1] = test system: LynD; assay: Heterocyclization reaction with LynD, MS; type: biochemical, Lyngbya sp. PCC 8106; conditions: LynD wild type; 100 μM PatE′ or variant, 5 μM enzyme, 150 mM NaCl, 10 mM HEPES pH 7.4, 1 mM TCEP, 5 mM ATP, 5 mM MgCl2, 16 h, 37 °C; ESI or MALDI MS
Summary of the method: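 Codon-optimized full-length LynD, with a TEV-cleaved His6-tag, is purified from E. coli BL21 (DE3) by Ni, monoQ and size-exclusion steps. PatE′ (C-terminal His6) comes from inclusion bodies, purified in 8 M urea, then DTT-treated and gel-filtered. 100 μM substrate is reacted with 5 μM enzyme and 5 mM ATP/MgCl2 in HEPES pH 7.4 for 16 h at 37 °C. Heterocycle number is read by ESI or MALDI MS.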

[2] = test system: LynD Fusion; assay: Heterocyclization reaction with LynD fusion, MS; type: biochemical, Lyngbya sp. PCC 8106
Summary of the method: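 Enzyme is LynD carrying PatE leader residues 21-38 plus an 11-residue linker at its N-terminus, expressed in E. coli BL21 (DE3) with the His6-tag removed by TEV. Product is read by ESI/MALDI MS or LC-MS […].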

[3] = test system: TruD; assay: Heterocyclization reaction with TruD, LCMS; type: biochemical; conditions: ITACITFCAYDG core peptide, no leader, 16 h
[4] = target: T1, LynD Y67D; assay: ITC
[5] = target: B5; assay: ITC
[6] = target: T2, LynD R399E; assay: ITC
[7] = target: B5; assay: crystal structure
[8] = target: the molecule itself; assay: SEC

With “PatE′ E32R (MDKKNILPQQGQPVIRLTAGQLSSQLAELSERALGDAGLEASKITACITFCAYDGELE; not fully specified (C-terminus); cysteine pairing not given here)” the No. of heterocycles [1] was 2.

For “MDKKNILPQQGQPVIRLTAGQLSSQLAELSEEALGDAGLEASKITACITFCAYDGELEHHH HHH [PatE′]”, the No. of heterocycles ([2]; LynD Fusion, 100 μM PatE′, 5 μM enzyme, pH 7.4, 5 mM ATP, 5 mM MgCl2, 16 h, 37 °C, ESI or MALDI MS) was 2 and the No. of heterocycles [1] was 2.

With ITACITFCAYDG the “heterocycles formed in leaderless test peptide” value ([2]; LynDfusion, ITACITFCAYDG core peptide, no leader, 2 h, LCMS) was “predominantly 2 heterocycles after just 2 h” and the “heterocycles formed in leaderless test peptide” value [3] was “only 1 heterocycle is formed”.

With “PatE′ L26R (MDKKNILPQQGQPVIRLTAGQLSSQRAELSEEALGDAGLEASKITACITFCAYDGELE; not fully specified (C-terminus); cysteine pairing not given here)” the No. of heterocycles [1] was 2.

B1 was tested, and the Kd [4] was 12.9 µM, the Kd [5] was 1.49 µM and the Kd [6] was 10.7 µM.

B2: binds [7].

With B3 the Kd [5] was 18.4 µM and the Kd [6] was 8.55 µM.

Work on B4 yielded a Kd [4] of 15.2 µM.

With B5 the “stoichiometry N” value [8] was 2.

With B6 the “stoichiometry N” value [8] was 2.
